Source: PubChem (several laboratories)
CYP2C9 inh = blockers of cytochrome P450 2C9 activity – biochemical, luminescence, ADME assay, primary screen. P11712. CYP2C9 Supersomes, luciferin-H conversion. inhibition, % at 5 µM. 20% of 96,000 active;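 active = blocking of liver enzyme CYP2C9 beyond about 50% at 5 µM, limit read from the data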
CYP2C19 act = human CYP2C19 activators, primary screen, biochemical, luminescence; recombinant CYP2C19, luciferin-H EGE luminescence; hits give high values; 0 = fully inhibited enzyme, 1 = untreated enzyme; activation factor at 5 µM; 96,000 tested, under 10 active;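 active = activation factor of at least 2 at 5 µM in the primary screen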;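 also: 0 = wells with 2.5 mM tranylcypromine and 1 = vehicle-only wells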
Target sequence (P33261 whole entry, looked up): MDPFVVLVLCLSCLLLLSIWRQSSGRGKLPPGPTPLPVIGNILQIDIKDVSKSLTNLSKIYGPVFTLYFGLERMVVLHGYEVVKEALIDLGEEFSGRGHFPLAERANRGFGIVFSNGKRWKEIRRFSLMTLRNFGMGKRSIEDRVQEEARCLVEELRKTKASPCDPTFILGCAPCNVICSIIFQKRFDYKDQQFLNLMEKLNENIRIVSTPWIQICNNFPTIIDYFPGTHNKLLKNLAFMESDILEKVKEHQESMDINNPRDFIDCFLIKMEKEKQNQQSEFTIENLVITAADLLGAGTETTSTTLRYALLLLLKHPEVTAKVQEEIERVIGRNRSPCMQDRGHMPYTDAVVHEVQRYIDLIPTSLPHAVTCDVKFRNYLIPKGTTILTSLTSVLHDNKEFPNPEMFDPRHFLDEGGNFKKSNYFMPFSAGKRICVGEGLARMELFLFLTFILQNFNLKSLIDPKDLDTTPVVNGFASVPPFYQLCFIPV
CYP2C9 act = human CYP2C9 activators, primary screen, biochemical, luminescence. recombinant CYP2C9, luciferin-H conversion; hits give high values; factor 1 = untreated enzyme, 0 = blocked. 1.4% of 96,000 active. AID 1024, 2008. Cytochrome P450 2C9 (Homo sapiens), P11712. activation factor at 5 µM;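 active = activation factor of 2 or more for CYP2C9 at a 5 µM dose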;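 also: 0 = sulfaphenazole-blocked wells and 1 = vehicle-only wells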
Ecoli tolC = growth inhibitors of E. coli tolC mutant, primary screen, strain BW25113 ΔtolC::kan, 384-well | OD615 | growth inhibition, % at 10 µM (by protocol) | 2.2% of 65,000 active | AID 573, 2007;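 active = growth inhibition at or above a cutoff equal to the mean over every tested compound plus 3 SD, cut at about 60% in these data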;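 also: growth measured after 20 h incubation at 37 °C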
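System: E. coli ΔtolC::kan strain BW25113; Buffer or medium: LB broth supplemented with 50 µg/mL kanamycin; Compound: 10 µM final, single dose; Incubation: bacterial growth with compound for 20 h at 37 °C; Signal: A615 absorbance measurement; Evaluation: growth inhibition in percent.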
Ecoli WT expand = growth inhibitors of wild-type E. coli, primary screen, strain BW25113, expanded library, OD600; AID 710, 2007; growth inhibition, % at 100 µM; OD600 absorbance; 0.15% of 98,000 active;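 active = growth inhibition above about 50% at one test dose, limit read from the data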;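 also: growth measured after 20 h incubation at 37 °C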
CYP2C19 inh = blockers of cytochrome P450 2C19 activity – biochemical, luminescence, ADME assay, primary screen. CYP2C19 Supersomes, luciferin-H EGE luminescence, 30 min. 21% of 96,000 active. AID 778, 2007. inhibition, % at 5 µM;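 active = CYP2C19 inhibition above a set limit at 5 µM in the primary screen, cut at about 50% in these data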;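 also: plate controls were negative control wells for no effect and 2.5 mM tranylcypromine positive control for full effect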
The depositor's hits bear a star; . = no result given. Only some compounds are listed: those with a hit (about 29% of all), similar ones and a draw of the others.

SMILES | CYP2C9 inh | CYP2C19 act | CYP2C9 act | Ecoli tolC | Ecoli WT expand | CYP2C19 inh
O=C(NCCc1c[nH]c2ccccc12)c1cccnc1 | 3.5 | 0.6 | 1 | -10.8 | 3.0 | 39.4
Cn1nc(C(F)(F)F)c(/C=N/OC(=O)c2ccccc2)c1SCc1ccccc1Cl | 37.8 | 0.6 | 0.6 | . | -11.0 | 41.4
CCc1ccc2oc(-c3cc(N)ccc3O)nc2c1 | 32.3 | 0.6 | 0.7 | 12.6 | -5.0 | 43.5
Nc1cc2c(cc1C(=O)c1ccc(Cl)cc1)OCCO2 | 70.3* | 0.4 | 0.3 | . | 9.0 | 60.9*
C=CCNc1nc(N)c(C(=O)Nc2cc(C)on2)s1 | 3.3 | 0.9 | 1 | -6.7 | 4.0 | 7.7
CCCc1ccc(OCCNC(C)=O)cc1 | . | . | . | -13.0 | 6.0 | .
CC1(C)CC(=O)N(CC(=O)NCc2ccc(F)cc2)c2ccccc2S1(=O)=O | 8.3 | 0.4 | 0.9 | -5.5 | 0.0 | 61.9*
O=C(CSc1nc2ccccc2c(=O)n1CCC(=O)N1CCCCC1)NCc1ccccc1 | . | . | . | 6.3 | 6.0 | .
NS(=O)(=O)c1ccc(S(=O)(=O)NCCc2ccccc2)cc1 | 11.8 | 0.2 | 0.9 | -4.1 | 9.0 | 85.0*
Cc1cc(C)cc(N(C(C)C(=O)NCCC2=CCCCC2)S(C)(=O)=O)c1 (stereo not drawn) | 13.5 | 0.1 | 0.9 | . | -1.0 | 92.0*
Cc1cc2ccccc2n1CCNC(=O)C1CC1 | . | . | . | -6.5 | . | .
Cc1cccc(N2CCN(C(=O)c3ccc(NS(=O)(=O)c4c(C)noc4C)cc3)CC2)c1C | 95.9* | 0.9 | 0 | 84.0* | -12.0 | 7.1
COc1cccc(-n2c(SCC(N)=O)nc3c([nH]c4ccccc43)c2=O)c1 | 51.6* | 1 | 0.5 | 7.5 | 5.0 | 2.9
CCCc1nc2cc(CC(=O)OC)ccc2o1 | 1.1 | 0.8 | 1 | . | 3.0 | 19.9
Cc1ccc(CNC(=O)CCNC(=O)Cn2ccc3ccccc3c2=O)o1 | 5.1 | 1 | 0.9 | -5.1 | 9.0 | -0.8
O=C(NCc1ccco1)C(C(=O)c1ccc(F)cc1)n1ccccc1=O (stereo not drawn) | -21.2 | 1.2 | 1.2 | 96.9* | 8.0 | -18.4
CCOC(=O)c1c(C)cccc1OCC(N)=O | . | . | . | 8.0 | 5.0 | .
CCOC(=O)C1C(=O)Nc2nc3ccccc3n2C1C(C)C (stereo not drawn) | 0.9 | 0.9 | 1 | -24.6 | -6.0 | 5.7
Cc1ccc2nc(C)c(C)nc2c1N | 14.5 | 0.2 | 0.9 | -21.5 | 3.0 | 77.4*
O=C(Nc1sc2c(c1C(=O)O)CCC2)c1ccco1 | 53.2* | 0.4 | 0.5 | . | -11.0 | 62.3*
O=C(CSc1nnc(-c2ccncc2)n1Cc1ccco1)c1ccc(Cl)cc1 | 91.8* | 0.1 | 0.1 | 15.8 | -5.0 | 95.0*
CC(C)C(c1nnnn1Cc1ccc(F)cc1)N1CCN(C(=O)c2ccco2)CC1 (stereo not drawn) | 62.1* | 0.5 | 0.4 | -4.6 | 5.0 | 50.3*
O=C(CSc1nc2ccc([N+](=O)[O-])cc2[nH]1)NCCc1ccccc1 | 81.0* | 0.2 | 0.2 | . | 15.0 | 82.3*
O=C(NC1CC2CCCC(C1)N2Cc1cccs1)N1CCOCC1 (stereo not drawn) | -16.0 | 0.9 | 1.2 | -4.6 | 1.0 | 13.1
Cc1c(/C(O)=C2/C(=O)C(=O)N(CCCN3CCOCC3)C2c2ccncc2)cnn1-c1ccccc1 (stereo not drawn) | . | . | . | 5.6 | . | .
SMILES | CYP2C9 inh | CYP2C19 act | CYP2C9 act | Ecoli tolC | Ecoli WT expand | CYP2C19 inh
c1ccc(-c2csc3nnc(SCc4ccc5c(c4)OCO5)n23)cc1 | 91.8* | 0.1 | 0.1 | 30.1 | -7.0 | 92.2*
CNc1nc2sc3c(c2c(=O)n1C)CC(C)(C)SC3 | 55.9* | 0.3 | 0.4 | 23.3 | 6.0 | 72.9*
O=C(/C=C/c1ccccc1)NC(=S)Nc1ccc(N2CCOCC2)c(Cl)c1 | 3.7 | 1 | 1 | . | -15.0 | -1.0
O=C(CCN1C(=O)CSC1=O)Nc1ccccc1 | -11.2 | 1 | 1.1 | -12.2 | -1.0 | -4.9
c1ccc(SCc2nc3ccccc3[nH]2)nc1 | 47.5 | 0.1 | 0.5 | 12.7 | 37.0 | 90.4*
CC1CCN(S(=O)(=O)c2ccc(NC(=O)Cc3ccccc3)cc2)CC1 | 92.3* | 0.2 | 0.1 | . | -11.0 | 78.0*
Cc1c(C(=O)O)oc2ccc(S(=O)(=O)N3CC(C)CC(C)C3)cc12 (stereo not drawn) | 30.5 | 1 | 0.7 | 21.6 | 0.0 | -0.7
COc1cccc(C(=O)NCCC2=CCCCC2)c1OC | 28.8 | 0 | 0.7 | 19.1 | -3.0 | 100.0*
COc1ccc(S(=O)(=O)Cc2ccc(C(=O)N3CCCC3)o2)cc1 | 5.2 | 0.9 | 0.9 | -12.8 | 4.0 | 7.4
CCCCC(=O)Nc1ccc(N2CCN(S(C)(=O)=O)CC2)cc1 | 4.9 | 1 | 1 | -9.4 | 2.0 | 2.2
CCOC(=O)C1C(=O)C=C(C)C(C(=O)OCC)C1c1ccc(OC)cc1 (stereo not drawn) | 17.0 | 0.3 | 0.8 | 3.5 | 5.0 | 72.6*
CCC(=O)Nc1ccc(NC(=O)C23CC4CC(CC(C4)C2)C3)cn1 | 5.7 | 1 | 0.9 | 8.4 | -11.0 | 3.2
CCNc1[nH]c(=O)n(C)c(=O)c1N=O | -8.1 | 1.2 | 1.1 | . | -1.0 | -15.7
CC(/C=C/c1ccccc1)=N\NC(=O)c1ccncc1 | 48.9 | 0.6 | 0.5 | . | 9.0 | 39.9
COc1ccc(OC)c(C(=O)CSc2nnc(Cc3cccs3)n2CCc2ccccc2)c1 | 36.9 | 0.4 | 0.6 | . | -8.0 | 55.2*
CC(=O)c1ccc(OCCCC(=O)NCC(c2ccco2)N(C)C)cc1 (stereo not drawn) | 62.7* | 0.2 | 0.4 | 0.8 | 0.0 | 80.8*
CC(C)(C)NC(=O)NC(=O)COC(=O)CCCc1c[nH]c2ccccc12 | 21.2 | 0.6 | 0.8 | . | 12.0 | 39.1
CN(C)c1ccc(NC(=O)Cn2c(=O)n(Cc3ccccc3)c(=O)c3ccccc32)cc1 | 3.4 | 1.1 | 1 | -0.3 | 2.0 | -8.3
CCOC(=O)CSc1nc2c(sc(=S)n2-c2ccccc2OC)c(=O)n1Cc1ccco1 | 54.6* | 0.1 | 0.5 | . | -14.0 | 85.2*
CCOc1c(CNCCNC(=O)c2nonc2N)cccc1OC | -8.2 | 0.3 | 1.1 | -13.0 | 2.0 | 73.8*
Cc1cc(=O)c2cc(Br)ccc2[nH]1 | 51.5* | 0.8 | 0.5 | . | 18.0 | 23.2
